Results published in PMC4229392 (Investigational new drugs, 2014).
Where “and” joins values, the source holds several entries; their conditions need not be identical. Equal entries are not always repeated. Entries after “also recorded” stand apart in the source; their conditions may differ.

Experiments:
[1] = cited from earlier work
[2] = acidic solution; preclinical evaluations; cited from earlier work
[3] = tested on: AAK inhibition in xenograft models; conditions: cited from earlier work
[4] = Urine PK, renal clearance of alisertib; type: in vivo, human
Procedure, shortened: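 Urine was collected only from patients dosed at 40 mg BID or higher. Samples were taken pre-dose on day 1 and pooled over 0–12 h after the day 7 morning dose of the 7-day oral BID course. Renal clearance was derived from the day 7 collection in 12 patients (10 at 50 mg BID, 2 at 60 mg BID). Quantitation was by LC-MS/MS.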

[5] = tested on: advanced, non-hematologic malignancies; test: Antitumor activity by RECIST version 1.1; type: in vivo, human
[6] = tested on: patients with advanced, non-hematologic malignancies
[7] = Plasma pharmacokinetics of alisertib ECT; type: in vivo, human; conditions: for Tmax: human, plasma
Procedure, shortened: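 Adults with advanced non-haematologic cancers took oral enteric-coated tablets at 10–60 mg BID for 7 days, then 14 days off (21-day cycles). In cycle 1, plasma was sampled within 1 h before the morning dose and at 0.5–12 h post-dose on days 1 and 7. Further samples were taken 12–132 h after the day 7 evening dose. A validated LC-MS/MS assay and non-compartmental analysis were used. Geometric means were reported only for cohorts of at least 2 patients.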

[8] = human, in vivo, 7 days of each 21-day cycle
[9] = steady-state (day 7), ECT, 20 mg BID (n = 3)
[10] = steady-state (day 7), ECT, 40 mg BID (n = 3)
[11] = steady-state (day 7), ECT, 50 mg BID (n = 11)
[12] = steady-state (day 7), ECT, 60 mg BID (n = 2)

## COc1cc(Nc2ncc3c(n2)-c2ccc(Cl)cc2C(c2c(F)cccc2OC)=NC3)ccc1C(=O)O [alisertib]
[1]; 40 mg BID for 7 days, n = 14, 90% CI: 74.4–108.8%
  Estimated relative bioavailability (geometric mean ratio of steady state alisertib AUC0-τ) of ECT in reference to PIC: 90%
[1]; relative bioavailability analysis of phase 1 data
  Systemic exposures of ECT formulation compared with PIC formulation: generally similar
[2]
  Solubility (in words): reduced solubility in acidic solution
[3]; murine xenograft studies
  Concentration associated with saturating levels of pharmacodynamic (PD) activity: 1 µM
[3]; preclinical xenograft models
  Concentration associated with AAK inhibition and antitumor activity: 1 µM
[4]; in vivo
  Renal clearance (in words): negligible
[4]; urine 0 to 12 h postdose day 7, 12 patients (50 and 60 mg BID)
  Renal clearance as share of apparent oral clearance: less than 0.1%
[5]; 16 response-evaluable patients
  Patients with stable disease: Nine patients achieved stable disease; also recorded: Nine patients had stable disease
  Responses by RECIST: No responses by RECIST were observed; also recorded: no complete or partial responses by RECIST were observed
[5]; N = 24
  Patients completing treatment for symptomatic deterioration: 21%
[5]; censored observations (*)
  Duration of stable disease, individual patients: 3.98 months and 1.28 months and 5.45 months and 6.93 months
[5]; not censored
  Duration of stable disease, individual patients: 5.59 months and 2.56 months and 3.48 months and 3.15 months and 8.31 months
[6]; 50 mg BID
  Patients with drug-related SAEs in the MTD cohort: 4 patients
[6]; 50 mg starting dose, not considered related to alisertib
  Patients who died during the first treatment cycle: 2 patients
[6]; ECT, × 7 days in a 21-day cycle
  Maximum tolerated dose (MTD): 50 mg BID
[6]; human, in vivo
  Patients in whom dose reductions were necessary: 21%
  Patients who discontinued treatment due to AEs: 29%
  Patients with any grade of drug-related central nervous system (CNS) AEs: 33%
  Patients with cycle 1 dose-limiting toxicity (grade 4 febrile neutropenia): 1 of 13
  Patients with dose reduction for neutropenia: 13%
  Patients with dose reduction for thrombocytopenia: 8%
  Patients with drug-related CNS AE dizziness: 2 n
  Patients with drug-related CNS AE hypersomnia: 5 n
  Patients with drug-related CNS AE memory impairment: 3 n
  Patients with drug-related grade 3 or higher gastrointestinal AEs: 25%
  Patients with drug-related grade 3 or higher hematologic AEs: 50%
  Patients with drug-related neutropenia: 50%
  Patients with treatment-related fatigue: 33%
[6]; human, in vivo, 7 days
  Alopecia, all-grade treatment-related AE: 10 (42) n (%)
  Anemia, all-grade treatment-related AE: 3 (13) n (%)
  Decreased appetite, all-grade treatment-related AE: 5 (21) n (%)
  Diarrhea, all-grade treatment-related AE: 10 (42) n (%)
  Diarrhea, grade ≥3 treatment-related AE: 2 (8) n (%)
  Fatigue, all-grade treatment-related AE: 8 (33) n (%)
  Fatigue, grade ≥3 treatment-related AE: 2 (8) n (%)
  Febrile neutropenia, all-grade treatment-related AE: 3 (13) n (%)
  Febrile neutropenia, grade ≥3 treatment-related AE: 3 (13) n (%)
  Hypersomnia, all-grade treatment-related AE: 5 (21) n (%)
  Leukopenia, grade ≥3 treatment-related AE: 9 (38) n (%)
  Memory impairment, all-grade treatment-related AE: 3 (13) n (%)
  Nausea, grade ≥3 treatment-related AE: 2 (8) n (%)
  Neutropenia, all-grade treatment-related AE: 12 (50) n (%)
  Neutropenia, grade ≥3 treatment-related AE: 11 (46) n (%)
  Oral candidiasis, all-grade treatment-related AE: 4 (17) n (%)
  Recommended phase 2 dose (RP2D): 50 mg BID
  Severity of CNS AEs (hypersomnia, memory loss, dizziness): 1–2 grade
  Stomatitis, all-grade treatment-related AE: 10 (42) n (%)
  Stomatitis, grade ≥3 treatment-related AE: 2 (8) n (%)
  Thrombocytopenia, all-grade treatment-related AE: 4 (17) n (%)
  Vomiting, all-grade treatment-related AE: 5 (21) n (%)
  Vomiting, grade ≥3 treatment-related AE: 2 (8) n (%)
[6]; [8]
  Leukopenia, all-grade treatment-related AE: 10 (42) n (%)
  Nausea, all-grade treatment-related AE: 10 (42) n (%)
[6]; in vivo
  Tolerability of dose level: poorly tolerated
[7]; BID dosing, all doses
  Overall mean peak/trough ratio: 2.2
[7]; RP2D of 50 mg BID, ECT
  Geometric mean steady-state trough concentration: > 1 µM
[7]; following BID dosing, all doses
  Accumulation ratio: 2.4
[7]; oral, 40 mg, Median Tmax (range), steady-state (day 7), ECT, 40 mg BID (n = 3)
  Tmax: 3 h
[7]; oral, 50 mg, Median Tmax (range), steady-state (day 7), ECT, 50 mg BID (n = 11)
  Tmax: 2.4 h
[7]; oral, 60 mg, Median Tmax (range), steady-state (day 7), ECT, 60 mg BID (n = 2)
  Tmax: 2.8 h
[7]; po, Overall median Tmax, oral ECT, all doses, range 0–11
  Tmax: ~3 h
[7]; steady-state (day 7), 10–60 mg BID
  Dose dependence of systemic exposure: increased with increasing doses
[7]; [9]
  Mean accumulation ratio (SD): 3.0 (1.0)
  Mean peak/trough ratio (SD): 2.1 (0.7)
[7]; [10]
  Mean accumulation ratio (SD): 2.3 (0.4)
  Mean peak/trough ratio (SD): 2.3 (1.4)
[7]; [11]
  Mean accumulation ratio (SD): 2.2 (0.9)
  Mean peak/trough ratio (SD): 2.3 (0.8)
[7]; [12]
  Mean accumulation ratio: 2.4
  Mean peak/trough ratio: 1.8
